# Laboratory results published in ChEMBL document CHEMBL1127619, “Synthesis of naltrexone-derived delta-opioid antagonists. Role of conformation of the delta address moiety” (J Med Chem, 1994).
# Experiments:
# [1] = target: T1, Delta-type opioid receptor (Rattus norvegicus, UniProt P33533); test: Tested for binding activity against delta1 opioid receptor using [3H]DPDPE ligand
# [2] = target: Kappa-type opioid receptor (Cavia porcellus, UniProt P41144); test: Tested for binding activity against kappa opioid receptor using [3H]U-69593 ligand
# How it was run: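 Guinea pig brain membranes; competition of test ligand against the tritiated radioligand selective for each site: [3H]DPDPE (δ1), [3H]U69593 (κ), [3H]DAMGO (μ). Ki values derived from the competition curves.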
# [3] = target: Delta-type opioid receptor (Mus musculus) (UniProt P32300); settings: 100 nM
# [4] = target: Mu-type opioid receptor (Cavia porcellus) (UniProt P97266); settings: 100 nM
# [5] = tested on: Mus musculus; test: Antagonism of antinociceptive effect of delta 2 selective agonist DSLET in mice, icv (treated); assay type: functional; settings: central
# [6] = species on record: Mus musculus; test: Antagonism of antinociceptive effect of mu receptor selective agonist morphine in mice (control); assay type: functional
# How it was run: (§1)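 Mouse tail-flick assay; agonist given icv without antagonist pretreatment, timed so its peak effect fell at the centre of the observation period. Control ED50 derived, expressed as nmol/mouse for DPDPE and DSLET and as µmol/kg for morphine and U50488.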
# [7] = tested on: Mus musculus; test: Antagonism of antinociceptive effect of mu receptor selective agonist morphine in mice, icv (treated); assay type: functional; settings: central
# How it was run: (§2)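 Mice received 2 nmol antagonist icv, timed with the icv agonist so the antagonist peak (20 min) coincided with the centre of the tail-flick observation period. Treated ED50 is in nmol/mouse for DPDPE and DSLET and in µmol/kg for morphine and U50488. ED50 ratio is treated over control.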
# [8] = species on record: Mus musculus; test: Antagonism of antinociceptive effect of kappa receptor selective agonist U-50,488 in mice (control); assay type: functional; how it was run: as §1
# [9] = species on record: Mus musculus; test: Antagonism of antinociceptive effect of delta 1 selective agonist DPDPE in mice (control); assay type: functional; how it was run: as §1
# [10] = tested on: Mus musculus; test: Antagonism of antinociceptive effect of delta 1 selective agonist DPDPE in mice, icv (treated); assay type: functional; settings: central
# [11] = tested on: Mus musculus; test: Antagonism of antinociceptive effect of kappa receptor selective agonist U-50,488 in mice, icv (treated); assay type: functional; settings: central; how it was run: as §2
# [12] = species on record: Mus musculus; test: Antagonism of antinociceptive effect of delta 2 selective agonist DSLET in mice (control); assay type: functional; how it was run: as §1
# [13] = target: T1, Delta-type opioid receptor; test: Tested for binding activity against delta opioid receptor using [3H]naltridole ligand
# [14] = target: Kappa-type opioid receptor (Cavia porcellus) (UniProt P41144); settings: 100 nM
# [15] = target: Kappa-type opioid receptor (Cavia porcellus) (UniProt P41144); settings: 100 nM; remark: listed apart in the source
# Sequence of Mu-type opioid receptor (Cavia porcellus) (P97266 whole entry): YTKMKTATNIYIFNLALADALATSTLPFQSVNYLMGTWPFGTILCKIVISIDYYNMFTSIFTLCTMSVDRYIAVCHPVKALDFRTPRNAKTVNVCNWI
# Sequence of Kappa-type opioid receptor (Cavia porcellus) (P41144 whole entry): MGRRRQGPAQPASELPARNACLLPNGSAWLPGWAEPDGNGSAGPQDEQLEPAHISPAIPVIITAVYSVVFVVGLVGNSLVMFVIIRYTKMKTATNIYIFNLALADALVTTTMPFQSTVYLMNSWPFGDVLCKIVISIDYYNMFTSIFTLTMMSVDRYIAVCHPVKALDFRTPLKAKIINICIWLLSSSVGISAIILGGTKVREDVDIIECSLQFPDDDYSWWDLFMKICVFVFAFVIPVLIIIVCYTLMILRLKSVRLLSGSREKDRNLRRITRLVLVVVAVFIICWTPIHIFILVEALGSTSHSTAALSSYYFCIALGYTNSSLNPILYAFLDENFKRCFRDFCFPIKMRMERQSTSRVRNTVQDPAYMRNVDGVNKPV
# Sequence of Kappa-type opioid receptor (P41144 whole entry): as above
# Sequence of Delta-type opioid receptor (Mus musculus) (P32300 whole entry): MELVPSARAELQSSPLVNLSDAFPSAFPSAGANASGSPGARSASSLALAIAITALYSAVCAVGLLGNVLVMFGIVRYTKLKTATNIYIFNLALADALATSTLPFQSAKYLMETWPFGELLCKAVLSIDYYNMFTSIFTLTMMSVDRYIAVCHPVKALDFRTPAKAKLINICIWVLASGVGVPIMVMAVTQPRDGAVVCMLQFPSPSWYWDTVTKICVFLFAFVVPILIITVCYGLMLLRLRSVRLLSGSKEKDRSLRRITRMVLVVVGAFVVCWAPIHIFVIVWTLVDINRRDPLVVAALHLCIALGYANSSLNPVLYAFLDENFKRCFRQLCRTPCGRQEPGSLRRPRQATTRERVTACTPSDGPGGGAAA
# T1 sequence (P33533 whole entry): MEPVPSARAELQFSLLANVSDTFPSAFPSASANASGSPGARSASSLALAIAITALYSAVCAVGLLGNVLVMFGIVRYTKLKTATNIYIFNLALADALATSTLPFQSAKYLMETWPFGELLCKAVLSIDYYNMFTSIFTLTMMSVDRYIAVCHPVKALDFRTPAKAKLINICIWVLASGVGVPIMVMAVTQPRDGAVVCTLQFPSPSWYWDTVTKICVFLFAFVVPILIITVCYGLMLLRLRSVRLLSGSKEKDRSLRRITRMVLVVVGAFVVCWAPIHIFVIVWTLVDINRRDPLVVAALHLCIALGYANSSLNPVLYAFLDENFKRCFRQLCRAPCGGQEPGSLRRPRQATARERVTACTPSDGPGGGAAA
SMILES,Ki [2] [nM],Ke [3] [nM],Ke [4] [nM],Ke [15] [nM],other results
Oc1ccc2c3c1O[C@H]1c4[nH]c5ccccc5c4C[C@@]4(O)[C@@H](C2)N(CC2CC2)CC[C@]314 [NALTRINDOLE],–,–,–,–,Ki [1]: 0.0072 nM
O=C1[C@@H](Cc2ccccc2)C[C@@]2(O)[C@H]3Cc4ccc(O)c5c4[C@@]2(CCN3CC2CC2)[C@H]1O5,25,1.5,21,–,–
O=C1[C@@H]2Oc3c(O)ccc4c3[C@@]23CCN(CC2CC2)[C@H](C4)[C@]3(O)CC12Cc1ccccc1C2,12.5,0.78,4.2,–,ED50 [5]: 2.8 µmol/kg; ED50 [6]: 6.9 uM mouse-1; ED50 [7]: 21.1 µmol/kg; ED50 [8]: 8.6 uM mouse-1; ED50 [9]: 6.4 uM mouse-1; ED50 [10]: 46.3 µmol/kg; ED50 [11]: 12.2 µmol/kg; ED50 [12]: 0.7 uM mouse-1; Ki [13]: 0.047 nM; Ke [14]: 105 nM
Oc1ccc2c3c1O[C@H]1[C@@H](Nc4ccccc4)CC[C@@]4(O)[C@@H](C2)N(CC2CC2)CC[C@]314,2.2,8.8,3.2,100,–
O=C1/C(=C\c2ccccc2)C[C@@]2(O)[C@H]3Cc4ccc(O)c5c4[C@@]2(CCN3CC2CC2)[C@H]1O5,66,24,–,53,–
Oc1ccc2c3c1O[C@H]1[C@H](Nc4ccccc4)CC[C@@]4(O)[C@@H](C2)N(CC2CC2)CC[C@]314,2.2,100,1.3,6,–
O=C1/C(=C/c2ccccc2)C[C@@]2(O)[C@H]3Cc4ccc(O)c5c4[C@@]2(CCN3CC2CC2)[C@H]1O5 [BNTX],5.9,2.9,8.3,100,–
Oc1ccc2c3c1O[C@H]1C4(CC[C@@]5(O)[C@@H](C2)N(CC2CC2)CC[C@]315)Oc1ccccc1O4,25,–,40,–,–
